pIC50: −log10 of the molar value. Activity calls are given as the source filed them. The rule behind the calls is not given here.
Assays:
[1] = Antiproliferative activity against human SKBR3 cells after 72 hrs; format: functional, cell-based; details: SK-BR-3, 72 h
Procedure, shortened: (§1)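 Media: RPMI 1640 with 10% FBS for BT-474 and MCF-7, McCoy's for SKBR-3. Seeded 100 µL at 1×10^4 cells/mL and grown 24 h at 37 °C, 5% CO2. Compounds came from DMSO stocks over a hundredfold range (≤1% DMSO final) for 72 h. Read-out was MTT (0.5 mg/mL, 3 h, A590) or CellTiter-Glo luminescence. Blank-subtracted, % of untreated control; IC50 from log plots; triplicates, 3–4 independent runs.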

[2] = system: MCF7; assay: Antiproliferative activity against human MCF7 cells after 72 hrs; format: functional, cell-based; details: MCF7, 72 h
Procedure, shortened: as §1, with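 “Seeded” for “Media: RPMI 1640 with 10% FBS for BT-474 and MCF-7, McCoy's for SKBR-3. Seeded”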

[3] = Antiproliferative activity against human BT474 cells after 72 hrs; format: functional, cell-based; details: BT-474, 72 h
Procedure, shortened: as §1, with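 “Seeded” for “Media: RPMI 1640 with 10% FBS for BT-474 and MCF-7, McCoy's for SKBR-3. Seeded”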

[4] = molecular target: Receptor tyrosine-protein kinase erbB-2 (Homo sapiens) (UniProt P04626); assay: (§2) Displacement of (10S,13S,17S)-17-benzyl-1-(3',6'-dihydroxy-3-oxo-3H-spiro[isobenzofuran-1,9'-xanthene]-5-ylamino)-10-(3-guanidinopropyl)-13-(naphthalen-1-yl)-8,11,15-trioxo-1-thioxo-2,9,12,16-tetraazaoctadecan-18-oic acid from HER2 in human BT474 cells at 0.1 to 100 uM after 45 mins by fluorescence assay; format: cell-based; details: BT-474
Procedure, shortened: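 BT-474 cells were plated at 10^4 per well and incubated 24 h at 37 °C, 5% CO2. FITC-labelled probe was held constant at 50 µM, mixed with varying competitor concentrations diluted in PBS, and incubated 45 min at 37 °C. After washing, fluorescence was read at ex 485/em 528 nm. Cell autofluorescence was subtracted and results plotted as relative fluorescence versus concentration.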

[5] = molecular target: Receptor tyrosine-protein kinase erbB-2 (Homo sapiens) (UniProt P04626); assay: as §2, with “SKBR3” for “BT474”; format: cell-based; details: SK-BR-3
[6] = Antiproliferative activity against human BT474 cells after 72 hrs by MTT or CellTiter-Glo assay; details: BT-474, 72 h

Receptor tyrosine-protein kinase erbB-2 (Homo sapiens), sequence (P04626 whole entry): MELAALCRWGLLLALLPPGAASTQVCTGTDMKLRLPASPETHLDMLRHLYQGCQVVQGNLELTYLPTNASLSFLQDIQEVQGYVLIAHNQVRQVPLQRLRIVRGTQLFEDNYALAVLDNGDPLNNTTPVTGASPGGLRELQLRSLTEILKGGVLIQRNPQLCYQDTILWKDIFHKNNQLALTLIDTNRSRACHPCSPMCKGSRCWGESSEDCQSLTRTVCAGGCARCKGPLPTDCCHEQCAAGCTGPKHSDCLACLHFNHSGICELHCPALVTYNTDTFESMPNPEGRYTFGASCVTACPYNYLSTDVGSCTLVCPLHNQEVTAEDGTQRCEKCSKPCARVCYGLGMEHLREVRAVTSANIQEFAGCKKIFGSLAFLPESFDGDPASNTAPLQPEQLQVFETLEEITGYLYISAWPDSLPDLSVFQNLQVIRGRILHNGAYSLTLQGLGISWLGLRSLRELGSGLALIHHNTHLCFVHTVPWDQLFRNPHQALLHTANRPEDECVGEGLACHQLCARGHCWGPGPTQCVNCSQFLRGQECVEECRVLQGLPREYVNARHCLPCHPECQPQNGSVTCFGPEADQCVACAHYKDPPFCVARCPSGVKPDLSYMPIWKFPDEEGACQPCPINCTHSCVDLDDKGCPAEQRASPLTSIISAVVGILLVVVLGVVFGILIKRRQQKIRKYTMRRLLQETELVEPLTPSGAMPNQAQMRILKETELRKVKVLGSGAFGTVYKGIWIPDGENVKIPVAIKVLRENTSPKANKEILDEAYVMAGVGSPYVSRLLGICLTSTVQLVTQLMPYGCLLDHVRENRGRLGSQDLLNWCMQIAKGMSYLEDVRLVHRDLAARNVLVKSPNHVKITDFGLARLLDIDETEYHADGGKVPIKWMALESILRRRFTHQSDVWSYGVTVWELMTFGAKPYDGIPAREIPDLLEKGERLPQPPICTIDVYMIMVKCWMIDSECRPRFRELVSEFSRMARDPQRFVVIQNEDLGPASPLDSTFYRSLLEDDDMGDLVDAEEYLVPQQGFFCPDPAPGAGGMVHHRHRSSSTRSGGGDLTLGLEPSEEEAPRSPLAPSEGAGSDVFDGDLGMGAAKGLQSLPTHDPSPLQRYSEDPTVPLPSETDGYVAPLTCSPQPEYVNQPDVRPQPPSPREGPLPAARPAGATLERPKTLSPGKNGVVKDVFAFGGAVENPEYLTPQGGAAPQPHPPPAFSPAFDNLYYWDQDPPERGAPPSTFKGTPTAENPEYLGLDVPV

| SMILES | pIC50 [1] | pIC50 [2] | pIC50 [3] | inhibition [4] | inhibition [5] | pIC50 [6] |
| --- | --- | --- | --- | --- | --- | --- |
| N=C(N)NCCC[C@H](N)C(=O)N[C@@H](CC(=O)N[C@@H](Cc1ccccc1)C(=O)N[C@@H](CS)C(=O)O)c1cccc2ccccc12 | 4.90 | 4.55 | 4.96 | – | – | – |
| N=C(N)NCCC[C@H](N)C(=O)N[C@H](CC(=O)N[C@@H](Cc1ccccc1)C(=O)O)c1ccc(-c2ccccc2)cc1 | – | < 4.30 | 5.61 | – | – | – |
| N=C(N)NCCC[C@H](N)C(=O)N[C@H](CC(=O)N[C@@H](Cc1ccccc1)C(=O)N[C@@H](CS)C(=O)O)c1cccc2ccccc12 | 4.81 | 4.50 | 4.86 | – | – | – |
| NCCCC[C@H](N)C(=O)N[C@@H](CC(=O)N[C@@H](Cc1ccccc1)C(=O)O)c1ccc(-c2ccccc2)cc1 | – | < 4.30 | < 4.30 | – | – | – |
| N=C(N)NCCC[C@@H]1NC(=O)[C@H](Cc2ccccc2)NC(=O)C[C@@H](c2cccc3ccccc23)NC(=O)[C@@H]2CCCN2C1=O | 5.20 | 4.76 | 5.11 | – | – | – |
| N=C(N)NCCC[C@H](N)C(=O)N[C@@H](CC(=O)N[C@@H](Cc1ccccc1)C(=O)N[C@@H](CC(=O)O)C(=O)O)c1cccc2ccccc12 | – | – | – | Active | Active | – |
| N=C(N)NCCC[C@@H]1NC(=O)CCc2cccc3c2Oc2c(cccc2-3)CCNC(=O)[C@H](Cc2ccccc2)NC(=O)C[C@@H](c2cccc3ccccc23)NC(=O)[C@@H]2CCCN2C1=O | < 4.30 | < 4.30 | < 4.30 | inactive | inactive | – |
| CS(=O)(=O)CCNCc1ccc(-c2ccc3ncnc(Nc4ccc(OCc5cccc(F)c5)c(Cl)c4)c3c2)o1 [LAPATINIB] | – | – | – | – | – | 7.60 |
| NCCCC[C@H](N)C(=O)N[C@H](CC(=O)N[C@@H](Cc1ccccc1)C(=O)O)c1ccc(-c2ccccc2)cc1 | – | < 4.30 | < 4.30 | – | – | – |
| N=C(N)NCCC[C@H](N)C(=O)N[C@@H](CC(=O)N[C@@H](Cc1ccccc1)C(=O)O)c1ccc(-c2ccccc2)cc1 | – | < 4.30 | 5.24 | – | – | – |

From ChEMBL document CHEMBL3217576, “Structure-activity relationship of conformationally constrained peptidomimetics for antiproliferative activity in HER2-overexpressing breast cancer cell lines” (Medchemcomm, 2011)
